In the library only some 4.7% were active in any assay of this set; here they are far more common.
MrgX1 agonist – agonists of human MrgX1 receptor, primary screen, HEK293 cells, Fluo-4 calcium flux | Fluo-4 calcium fluorescence, agonist mode; active compounds read high | B-score at 10 µM | AID 588627, 2011 | 310,000 tested, 0.44% active | Mas-related G-protein coupled receptor member X1 (Homo sapiens), Q96LB2;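 active = calcium response B-score plate-corrected fluorescence ratio at least 3 library SD, with starting fluorescence B-score inside 5 SD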
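Assay system: stable human MrgX1 HEK293 cell line. Quantity: 15,000 cells per well. Schedule: cells plated overnight, dye loaded 0.5 h 37 °C, 0.5 h room temperature. Detection: Fluo-4 NW calcium-flux fluorescence, kinetic read. Read-out basis: peak-minus-minimum fluorescence over baseline, converted to B scores. Control set: positive and negative control wells on each plate.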
RGS4 block – RGS4 inhibitors, primary screen, cell-based, HEK293 M3R inducible RGS4, calcium flux | Fluo-4 calcium flux; active compounds read high; triggered by carbachol at its EC20 | B-score at 10 µM | 310,000 tested, 0.45% active | AID 463165, 2010;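 active = B-score, a plate-corrected calcium signal, over three deviations above library mean, with baseline fluorescence within five deviations of library mean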;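 note: RGS4 expression induced by doxycycline in cells with stable M3 receptor; B-score is computed from the integrated fluorescence ratio over baseline after carbachol; higher B-score means a larger calcium signal and so more RGS4 inhibition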
MrgX1 antag – antagonists of human MrgX1 receptor, primary screen, HEK293 cells, Fluo-4 calcium flux | 310,000 tested, 1.3% active | AID 588676, 2011 | B-score at 10 µM | Mas-related G-protein coupled receptor member X1 (Homo sapiens), Q96LB2 | BAM8-22 antagonism; active compounds read low;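 active = calcium-response B-score plate-corrected more than 3 library SD below zero, starting fluorescence within 5 deviations, no agonist response on first addition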;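 note: peak minus trough fluorescence over baseline after final BAM8-22 challenge near maximal dose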
RGS4 pot – RGS4 potentiators or activators, primary screen, cell-based, HEK293 M3R inducible RGS4, calcium flux | carbachol calcium flux Fluo4; active compounds read low | B-score at 10 µM | 310,000 tested, 0.92% active | AID 463111, 2010;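 active = B-score of the integrated calcium signal more than 4 SD below the library mean, with starting fluorescence not abnormally high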;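 note: negative B-score means reduced calcium response which marks RGS4 activation or potentiation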
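test system = HEK293 cells with stable M3R and inducible RGS4 | schedule = recording 10 s baseline at 1 Hz, 100 s post-agonist | technique = Fluo4-AM (2 µM) calcium-flux fluorescence, kinetic read | measure = Agonist-evoked peak-minus-minimum fluorescence over baseline, integrated ratio, B score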
Cl transport mod – KCC2 cotransporter modulators, thallium flux, primary screen, cell-based, HEK293 KCC2, FluoZin-2 fluorescence, MLSMR; Solute carrier family 12 member 5 (Homo sapiens), Q9H2X9; KCC2 cells, thallium flux FluoZin-2 fluorescence; B-score of Tl+ flux slope (higher = more flux/activation; lower = inhibition) at 10 µM; 190,000 tested, 2.2% active;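 active = thallium flux slope and its plate-corrected score both differing from the plate sample mean at a set confidence after two filtering rounds, in either direction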;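 note: slope of fluorescence scaled to starting intensity during 10 to 20 s after thallium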
Target sequence (Q9H2X9 whole entry, looked up): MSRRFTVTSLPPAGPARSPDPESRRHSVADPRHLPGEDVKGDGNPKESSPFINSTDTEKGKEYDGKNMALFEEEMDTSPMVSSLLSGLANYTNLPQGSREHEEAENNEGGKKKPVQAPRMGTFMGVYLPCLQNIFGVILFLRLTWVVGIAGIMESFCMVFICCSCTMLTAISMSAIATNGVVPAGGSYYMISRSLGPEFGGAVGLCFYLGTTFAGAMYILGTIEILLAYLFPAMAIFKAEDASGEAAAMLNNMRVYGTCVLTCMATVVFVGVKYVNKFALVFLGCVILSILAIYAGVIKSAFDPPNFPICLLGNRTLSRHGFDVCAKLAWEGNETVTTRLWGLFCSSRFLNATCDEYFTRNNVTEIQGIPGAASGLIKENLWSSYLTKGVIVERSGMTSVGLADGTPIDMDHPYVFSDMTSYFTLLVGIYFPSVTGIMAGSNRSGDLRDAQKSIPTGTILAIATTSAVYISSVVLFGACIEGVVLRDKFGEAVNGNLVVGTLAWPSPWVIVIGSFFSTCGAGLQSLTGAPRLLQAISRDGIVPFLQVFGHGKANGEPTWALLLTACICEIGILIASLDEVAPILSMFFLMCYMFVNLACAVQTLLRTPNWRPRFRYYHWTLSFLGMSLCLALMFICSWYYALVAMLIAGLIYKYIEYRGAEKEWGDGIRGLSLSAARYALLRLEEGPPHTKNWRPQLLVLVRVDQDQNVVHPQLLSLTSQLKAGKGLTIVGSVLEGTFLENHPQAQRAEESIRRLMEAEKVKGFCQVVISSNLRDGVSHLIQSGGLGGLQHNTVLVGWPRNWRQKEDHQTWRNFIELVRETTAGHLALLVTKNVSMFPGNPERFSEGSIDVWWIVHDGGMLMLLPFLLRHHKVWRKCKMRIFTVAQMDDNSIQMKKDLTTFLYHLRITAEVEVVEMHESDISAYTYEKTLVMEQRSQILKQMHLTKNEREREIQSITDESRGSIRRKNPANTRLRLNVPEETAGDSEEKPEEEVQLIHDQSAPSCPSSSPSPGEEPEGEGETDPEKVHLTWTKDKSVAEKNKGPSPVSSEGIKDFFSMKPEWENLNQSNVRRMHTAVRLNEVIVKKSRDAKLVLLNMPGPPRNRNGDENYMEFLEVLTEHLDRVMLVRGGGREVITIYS
MrgX1 PAM – positive allosteric modulators of MrgX1, primary screen, HEK293 cells, Fluo-4 calcium flux; Mas-related G-protein coupled receptor member X1 (Homo sapiens), Q96LB2; FDSS; active compounds read high; B-score at 10 µM; 310,000 tested, 0.63% active;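 active = plate-corrected calcium response at least 3 library SD above typical, normal starting fluorescence, not activating the receptor alone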;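 note: compound read alongside a low EC10 to EC30 dose of BAM8-22 agonist; peak minus trough fluorescence over baseline measured at the second addition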
KCC2 secondary – KCC2 modulators in sodium-free buffer, confirmation, cell-based, HEK293 KCC2, thallium flux, secondary assay; 3,700 tested, 15% active; shares compounds with Cl transport mod; FluoZin2 fluorescence; active compounds read high; AID 1713, 2009; normalised thallium flux (F/F0 slope) at 10 µM;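 active = thallium flux slope above the same plate's solvent-only control mean plus 3 SD; inconclusive = the two replicate wells disagree; inactive = no significant difference from solvent-only control wells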
KCC2 bumet counter – thallium flux persisting under bumetanide in KCC2 cells, confirmation, counter-screen for KCC2 modulator project, cell-based, HEK293 KCC2, FluoZin2, secondary assay 3; shares compounds with Cl transport mod; HEK293-KCC2 + bumetanide/ouabain; active compounds read high; normalized thallium flux at 10 µM; 3,700 tested, 49% active; AID 1714, 2009;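 active = thallium entry rate above the same plate's blocked-transporter control wells by more than 3 SD; inconclusive = the two repeat wells disagree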;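 note: raw slope of fluorescence over initial fluorescence between 10 and 20 s after thallium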
KCC2 sec2 – KCC2 modulators without ouabain present, confirmation, cell-based, HEK293 KCC2, thallium flux, FluoZin2, secondary assay 2 | shares compounds with Cl transport mod | thallium flux FluoZin2 fluorescence; actives lie on both sides; F/F0 rise rate, 10–20 s post-thallium | normalized thallium flux at 10 µM | 3,700 tested, 23% active | AID 1715, 2009;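 active = thallium flux slope more than 3 SD above or below the plate's solvent-only control mean, mostly below; inconclusive = the two repeat wells disagreed; inactive = no significant shift from solvent-only controls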;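 note: raw slope with 0.1% DMSO as baseline and bumetanide as block control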
HEK counter1 – thallium flux modulation in parental HEK cells, confirmation, counter-screen for KCC2 modulator project, cell-based, counterscreen 1; shares compounds with Cl transport mod; HEK293 parental cells, thallium flux FluoZin2, ouabain; baseline-ratio fluorescence slope, 10–20 s after thallium; thallium flux rate (normalised fluorescence) at 10 µM; 3,700 tested, 46% active;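 active = thallium flux rate significantly above the same plate's solvent-only control wells, beyond their mean plus 3 SD; inconclusive = the two replicate wells gave conflicting results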
KCC2 ouabain – KCC2 inhibitors and activators, ouabain retest, confirmation, HEK-KCC2 cells | shares compounds with Cl transport mod | raw Tl+ flux slope (below DMSO = inhibition, above = activation) at 10 µM | 3,700 tested, 48% active | HEK293-KCC2, thallium flux FluoZin2 fluorescence; bidirectional: low = inhibitor, high = activator;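 active = thallium flux slope beyond 3 SD from same-plate DMSO control mean in most replicates, usually higher, sometimes lower; inconclusive = repeat tests gave conflicting results; inactive = no significant difference from controls in most replicates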;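 note: slope of initial-normalized fluorescence between seconds 10 and 20 after thallium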
HEK293 Tl flux2 – native HEK Tl+ uptake effects, second counter-screen – HEK cells, counterscreen 2, counter-screen for KCC2 modulator project, confirmation; thallium flux slope at 10 µM; HEK293 parental, thallium flux FluoZin-2 fluorescence slope; 3,700 tested, 33% active; AID 1718, 2009; shares compounds with Cl transport mod;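 active = thallium flux slope above the same plate's solvent-control mean plus 3 SD in both duplicate wells; inconclusive = duplicate wells that disagreed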;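 note: run without ouabain in cells lacking the KCC2 cotransporter; slope of fluorescence scaled to its starting value between 10 and 20 s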
* = called active by the depositor.

What do the screens show for `O=C(COc1ccc(Cl)cc1Cl)NNC(=S)NC(=O)c1ccco1`?
MrgX1 agonist: inactive; RGS4 block: inactive; MrgX1 antag: inactive; RGS4 pot: inactive; Cl transport mod: 70*; MrgX1 PAM: inactive; KCC2 secondary: 0.03*; KCC2 bumet counter: 0.12*; KCC2 sec2: 0.036; HEK counter1: inconclusive; KCC2 ouabain: 0.076*; HEK293 Tl flux2: 0.03*

Results for CC(C)(C)c1cc(S(=O)(=O)CCc2ccncc2)cc(C(C)(C)C)c1F ?
MrgX1 agonist: inactive; RGS4 block: inactive; MrgX1 antag: inactive; RGS4 pot: inactive; MrgX1 PAM: inactive

What do the screens show for `OCC1CCCN(c2nc(CN3CCCCC3)nc3scc(-c4ccccc4)c23)C1` (configuration not stated)?
MrgX1 agonist: inactive; RGS4 block: inactive; MrgX1 antag: inactive; RGS4 pot: inactive; Cl transport mod: 0.63; MrgX1 PAM: inactive

What do the screens show for `O=C(Nc1nc2c(ccc3ccccc32)s1)c1ccco1`?
MrgX1 agonist: inactive; RGS4 block: inactive; MrgX1 antag: inactive; RGS4 pot: inactive; Cl transport mod: -1.4; MrgX1 PAM: inactive

Results for CCCCN(C(=O)c1ccc(C)c(S(=O)(=O)N2CCOCC2)c1)c1c(N)n(CCCC)c(=O)[nH]c1=O ?
MrgX1 agonist: inactive; RGS4 block: inactive; MrgX1 antag: inactive; RGS4 pot: inactive; MrgX1 PAM: inactive

How did O=C(NC1CC1)c1sc2cc([N+](=O)[O-])ccc2c1Cl do in these assays?
MrgX1 agonist: inactive; RGS4 block: inactive; MrgX1 antag: inactive; RGS4 pot: inactive; Cl transport mod: 0.26; MrgX1 PAM: inactive

What do the screens show for `Cc1cc(C)n(-c2nc(SCC(=O)Nc3nccs3)c3c4c(sc3n2)COC(C)(C)C4)n1`?
MrgX1 agonist: inactive; RGS4 block: inactive; MrgX1 antag: inactive; RGS4 pot: inactive; Cl transport mod: 4.4*; MrgX1 PAM: inactive; KCC2 secondary: 0.0096; KCC2 bumet counter: 0.022*; KCC2 sec2: 0.032; HEK counter1: 0.019*; KCC2 ouabain: 0.026*; HEK293 Tl flux2: 0.013*

What do the screens show for `CCOC(=O)Cc1cc(=O)n2[nH]c(-c3ccccc3)c(-c3ccccc3)c2n1`?
MrgX1 agonist: inactive; RGS4 block: inactive; MrgX1 antag: inactive; RGS4 pot: inactive; Cl transport mod: 6*; MrgX1 PAM: inactive; KCC2 secondary: 0.0056; KCC2 bumet counter: 0.018*; KCC2 sec2: 0.031; HEK counter1: 0.014*; KCC2 ouabain: inconclusive; HEK293 Tl flux2: 0.014*

What do the screens show for `S=c1sc2c(Cl)ncnc2n1-c1ccccc1`?
RGS4 block: inactive; RGS4 pot: inactive; Cl transport mod: -4.3*; KCC2 secondary: 0.0058; KCC2 bumet counter: 0.0046; KCC2 sec2: 0.033; HEK counter1: 0.0073; KCC2 ouabain: 0.019; HEK293 Tl flux2: 0.01

Results for Cc1cc(C(=O)Nc2nc3c(s2)CCCC3)no1 ?
MrgX1 agonist: inactive; RGS4 block: inactive; MrgX1 antag: inactive; RGS4 pot: inactive; Cl transport mod: 4.4*; MrgX1 PAM: inactive; KCC2 secondary: 0.011; KCC2 bumet counter: 0.015*; KCC2 sec2: 0.034; HEK counter1: 0.0091*; KCC2 ouabain: 0.024; HEK293 Tl flux2: inconclusive

How did CCOC(=O)C1(CC2CCCCO2)CCN(C(=O)Nc2ccccc2CC)CC1 (configuration not stated) do in these assays?
MrgX1 agonist: inactive; RGS4 block: inactive; MrgX1 antag: inactive; RGS4 pot: inactive; Cl transport mod: -0.04; MrgX1 PAM: inactive

What do the screens show for `S=c1[nH]nc(-c2ccc(Cl)cc2)n1/N=C/C=C/c1ccco1`?
MrgX1 agonist: inactive; RGS4 block: inactive; MrgX1 antag: inactive; RGS4 pot: inactive; Cl transport mod: 30*; MrgX1 PAM: inactive; KCC2 secondary: 0.016*; KCC2 bumet counter: 0.11*; KCC2 sec2: 0.039; HEK counter1: 0.036*; KCC2 ouabain: 0.038*; HEK293 Tl flux2: 0.015*

Results for COc1ccc(N2C(=O)/C(=C/c3cccs3)NC2=S)cc1 ?
MrgX1 agonist: inactive; RGS4 block: inactive; MrgX1 antag: inactive; RGS4 pot: inactive; Cl transport mod: 8.7*; MrgX1 PAM: inactive; KCC2 secondary: 0.013*; KCC2 bumet counter: 0.022*; KCC2 sec2: 0.035; HEK counter1: 0.024*; KCC2 ouabain: 0.032*; HEK293 Tl flux2: 0.011*

How did Cc1nc(C(=O)NNC(=O)c2ccccc2)c(C(F)(F)F)o1 do in these assays?
MrgX1 agonist: inactive; RGS4 block: inactive; MrgX1 antag: inactive; RGS4 pot: inactive; Cl transport mod: 4.2*; MrgX1 PAM: inactive; KCC2 secondary: 0.0058; KCC2 bumet counter: 0.0065*; KCC2 sec2: inconclusive; HEK counter1: 0.0087*; KCC2 ouabain: 0.019; HEK293 Tl flux2: 0.01

Screens from PubChem.
